{
  "source": "ChEMBL document CHEMBL1145853",
  "about": "“Design, synthesis, and biological evaluation of cytotoxic 11-alkenylindenoisoquinoline topoisomerase I inhibitors and indenoisoquinoline-camptothecin hybrids” (2003)",
  "key": {"Cancer cell lines": {"test_system": "Cancer cell lines", "assay": "Mean graph midpoint for growth inhibition of all human cancer cell lines", "format": "functional"}, "SN12C": {"test_system": "SN12C", "assay": "Cytotoxic concentration against human renal SN12C cell line growth inhibition", "format": "functional"}, "SF-539": {"test_system": "SF-539", "assay": "Cytotoxic concentration against human CNS SF-539 cell line growth inhibition", "format": "functional"}, "HOP-62": {"test_system": "HOP-62", "assay": "Cytotoxic concentration against human lung HOP-62 cell line growth inhibition", "format": "functional"}, "DU-145": {"test_system": "DU-145", "assay": "Cytotoxic concentration against human prostate DU-145 cell line growth inhibition", "format": "functional"}, "UACC-62": {"test_system": "UACC-62", "assay": "Cytotoxic concentration against human melanoma UACC-62 cell line growth inhibition", "format": "functional"}, "[1]": {"target": "T1, DNA topoisomerase 1 (Homo sapiens) (UniProt P11387)", "T1 sequence (whole entry)": "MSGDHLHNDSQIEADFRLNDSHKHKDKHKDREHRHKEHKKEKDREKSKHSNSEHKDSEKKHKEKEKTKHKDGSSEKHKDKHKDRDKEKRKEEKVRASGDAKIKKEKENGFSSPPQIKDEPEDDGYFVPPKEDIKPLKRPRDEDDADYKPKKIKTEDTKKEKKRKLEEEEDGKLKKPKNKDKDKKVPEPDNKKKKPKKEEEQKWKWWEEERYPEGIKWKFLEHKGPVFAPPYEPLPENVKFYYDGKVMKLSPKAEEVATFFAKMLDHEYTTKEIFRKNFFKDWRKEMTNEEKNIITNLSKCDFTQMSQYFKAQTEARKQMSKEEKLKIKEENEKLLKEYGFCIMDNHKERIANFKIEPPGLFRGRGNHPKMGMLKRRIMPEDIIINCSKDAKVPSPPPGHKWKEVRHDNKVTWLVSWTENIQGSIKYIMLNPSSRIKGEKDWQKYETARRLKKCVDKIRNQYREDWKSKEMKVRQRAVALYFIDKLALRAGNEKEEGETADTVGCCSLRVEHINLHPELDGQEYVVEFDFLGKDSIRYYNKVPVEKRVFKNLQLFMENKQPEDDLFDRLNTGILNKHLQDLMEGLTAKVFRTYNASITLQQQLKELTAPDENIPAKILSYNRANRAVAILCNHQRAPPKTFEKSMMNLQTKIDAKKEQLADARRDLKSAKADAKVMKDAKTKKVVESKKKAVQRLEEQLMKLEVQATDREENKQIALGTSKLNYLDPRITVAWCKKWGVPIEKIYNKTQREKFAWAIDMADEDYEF", "assay": "Activity to produce DNA topoisomerase I-mediated DNA cleavage at concentration up to 10 uM; +, indicates weak activity", "in_short": "(§1)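 Human recombinant top1, purified from baculovirus, was incubated for 30 min at 22 °C with the drug at up to 10 μM. The substrate was a 161 bp PvuII/HindIII fragment of pBluescript SK(-), 3'-end-labeled at the HindIII site by Klenow fill-in with [α-32P]dGTP, about 50 000 dpm per reaction. Reactions were stopped with SDS (0.5% final) and run on denaturing 16% polyacrylamide/7 M urea gels. Cleavage was scored semiquantitatively.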"}, "OVCAR-3": {"test_system": "OVCAR-3", "assay": "Cytotoxic concentration against human ovarian OVCAR-3 cell line growth inhibition", "format": "functional"}, "HCT-116": {"test_system": "HCT-116", "assay": "Cytotoxic concentration against human colon HCT116 cell line growth inhibition", "format": "functional"}, "MDA-MB-435": {"test_system": "MDA-MB-435", "assay": "Cytotoxic concentration against human breast MDA-MB-435 cell line growth inhibition", "format": "functional"}, "[2]": {"target": "T1, DNA topoisomerase 1 (Homo sapiens)", "assay": "Activity to produce DNA topoisomerase I-mediated DNA cleavage at concentration up to 10 uM; +++, greater activity than the parent compound 2", "in_short": "as §1"}, "[3]": {"target": "T1, DNA topoisomerase 1 (Homo sapiens)", "assay": "Activity to produce DNA topoisomerase I-mediated DNA cleavage at concentration up to 10 uM", "in_short": "as §1"}},
  "data": [
    {"smiles": "COc1cc2c3c(n(C)c(=O)c2cc1OC)-c1cc2c(cc1/C3=C/CCCCCBr)OCO2", "values": [
      {"measurement": "MGM", "setting": "Cancer cell lines", "value": 7.8, "unit": "µM"}
    ]},
    {"smiles": "COc1cc2cc3n(c(=O)c2cc1OC)Cc1cc2ccccc2nc1-3", "note": "[DIMETHOXYAROMATHECIN]", "values": [
      {"measurement": "GI50", "setting": "SN12C", "value": "> 100", "unit": "µM"},
      {"measurement": "GI50", "setting": "SF-539", "value": "> 100", "unit": "µM"},
      {"measurement": "GI50", "setting": "HOP-62", "value": "> 100", "unit": "µM"},
      {"measurement": "GI50", "setting": "DU-145", "value": "> 100", "unit": "µM"},
      {"measurement": "GI50", "setting": "UACC-62", "value": "> 100", "unit": "µM"},
      {"measurement": "Activity", "setting": "[1]", "value": "indicates weak activity"},
      {"measurement": "GI50", "setting": "OVCAR-3", "value": "> 100", "unit": "µM"},
      {"measurement": "GI50", "setting": "HCT-116", "value": 57.3, "unit": "µM"},
      {"measurement": "GI50", "setting": "MDA-MB-435", "value": "> 100", "unit": "µM"}
    ]},
    {"smiles": "O=c1c2ccccc2cc2n1Cc1cc3ccccc3nc1-2", "note": "[ROSETTACIN]", "values": [
      {"measurement": "GI50", "setting": "SN12C", "value": "> 100", "unit": "µM"},
      {"measurement": "GI50", "setting": "SF-539", "value": 66.7, "unit": "µM"},
      {"measurement": "GI50", "setting": "HOP-62", "value": 68.2, "unit": "µM"},
      {"measurement": "GI50", "setting": "DU-145", "value": "> 100", "unit": "µM"},
      {"measurement": "GI50", "setting": "UACC-62", "value": 97.2, "unit": "µM"},
      {"measurement": "GI50", "setting": "OVCAR-3", "value": 39.8, "unit": "µM"},
      {"measurement": "GI50", "setting": "HCT-116", "value": 32.7, "unit": "µM"},
      {"measurement": "GI50", "setting": "MDA-MB-435", "value": 41.8, "unit": "µM"}
    ]},
    {"smiles": "COc1cc2c3c(n(C)c(=O)c2cc1OC)-c1cc2c(cc1/C3=C/CCN)OCO2", "values": [
      {"measurement": "GI50", "setting": "SN12C", "value": 0.58, "unit": "µM"},
      {"measurement": "GI50", "setting": "SF-539", "value": 0.42, "unit": "µM"},
      {"measurement": "MGM", "setting": "Cancer cell lines", "value": 0.34, "unit": "µM"},
      {"measurement": "GI50", "setting": "HOP-62", "value": 0.071, "unit": "µM"},
      {"measurement": "GI50", "setting": "DU-145", "value": 0.37, "unit": "µM"},
      {"measurement": "GI50", "setting": "UACC-62", "value": 0.2, "unit": "µM"},
      {"measurement": "GI50", "setting": "OVCAR-3", "value": 0.56, "unit": "µM"},
      {"measurement": "GI50", "setting": "HCT-116", "value": 0.028, "unit": "µM"},
      {"measurement": "Activity", "setting": "[2]", "value": "greater activity than compound 2"},
      {"measurement": "GI50", "setting": "MDA-MB-435", "value": 1.8, "unit": "µM"}
    ]},
    {"smiles": "COc1cc2c3c(n(C)c(=O)c2cc1OC)-c1cc2c(cc1/C3=C\\CCCCBr)OCO2", "values": [
      {"measurement": "GI50", "setting": "SN12C", "value": "> 100", "unit": "µM"},
      {"measurement": "GI50", "setting": "UACC-62", "value": "> 100", "unit": "µM"},
      {"measurement": "GI50", "setting": "OVCAR-3", "value": "> 100", "unit": "µM"},
      {"measurement": "GI50", "setting": "MDA-MB-435", "value": "> 100", "unit": "µM"}
    ]},
    {"smiles": "COc1cc2c3c(n(C)c(=O)c2cc1OC)-c1cc2c(cc1/C3=C/CCCI)OCO2", "values": [
      {"measurement": "GI50", "setting": "SN12C", "value": 8.8, "unit": "µM"},
      {"measurement": "GI50", "setting": "SF-539", "value": 4.3, "unit": "µM"},
      {"measurement": "GI50", "setting": "HOP-62", "value": 27.6, "unit": "µM"},
      {"measurement": "GI50", "setting": "DU-145", "value": 28.7, "unit": "µM"},
      {"measurement": "GI50", "setting": "UACC-62", "value": 3.5, "unit": "µM"},
      {"measurement": "GI50", "setting": "OVCAR-3", "value": 22.8, "unit": "µM"},
      {"measurement": "GI50", "setting": "HCT-116", "value": 0.56, "unit": "µM"},
      {"measurement": "Activity", "setting": "[3]", "value": 0},
      {"measurement": "GI50", "setting": "MDA-MB-435", "value": 5.2, "unit": "µM"}
    ]},
    {"smiles": "COc1cc2c3c(n(C)c(=O)c2cc1OC)-c1cc2c(cc1/C3=C\\CCCBr)OCO2", "values": [
      {"measurement": "GI50", "setting": "SN12C", "value": "> 100", "unit": "µM"},
      {"measurement": "GI50", "setting": "SF-539", "value": 30, "unit": "µM"},
      {"measurement": "GI50", "setting": "HOP-62", "value": 19.4, "unit": "µM"},
      {"measurement": "GI50", "setting": "DU-145", "value": 67.8, "unit": "µM"},
      {"measurement": "GI50", "setting": "UACC-62", "value": 11.4, "unit": "µM"},
      {"measurement": "GI50", "setting": "OVCAR-3", "value": 58.1, "unit": "µM"},
      {"measurement": "GI50", "setting": "HCT-116", "value": 37.8, "unit": "µM"},
      {"measurement": "Activity", "setting": "[3]", "value": 0},
      {"measurement": "GI50", "setting": "MDA-MB-435", "value": "> 100", "unit": "µM"}
    ]},
    {"smiles": "COc1cc2c3c(n(C)c(=O)c2cc1OC)-c1cc2c(cc1C3=O)OCO2", "values": [
      {"measurement": "GI50", "setting": "SN12C", "value": 68, "unit": "µM"},
      {"measurement": "GI50", "setting": "SF-539", "value": 41, "unit": "µM"},
      {"measurement": "MGM", "setting": "Cancer cell lines", "value": 20, "unit": "µM"},
      {"measurement": "GI50", "setting": "HOP-62", "value": 1.3, "unit": "µM"},
      {"measurement": "GI50", "setting": "DU-145", "value": 37, "unit": "µM"},
      {"measurement": "GI50", "setting": "UACC-62", "value": 4.2, "unit": "µM"},
      {"measurement": "GI50", "setting": "HCT-116", "value": 35, "unit": "µM"},
      {"measurement": "GI50", "setting": "MDA-MB-435", "value": 96, "unit": "µM"}
    ]},
    {"smiles": "COc1cc2c3c(n(C)c(=O)c2cc1OC)-c1cc2c(cc1/C3=C\\CCCCl)OCO2", "values": [
      {"measurement": "GI50", "setting": "SN12C", "value": "> 100", "unit": "µM"},
      {"measurement": "Activity", "setting": "[1]", "value": "Weak activity"},
      {"measurement": "GI50", "setting": "MDA-MB-435", "value": "> 100", "unit": "µM"}
    ]}
  ]
}
